Experimental data collected from several papers.
Each line is one published result; the experiments were not run side by side.
Target: Testis-specific serine/threonine-protein kinase 3 (TSSK3, Homo sapiens, UniProt Q96PN8)
One construct used (Q96PN8 1-268): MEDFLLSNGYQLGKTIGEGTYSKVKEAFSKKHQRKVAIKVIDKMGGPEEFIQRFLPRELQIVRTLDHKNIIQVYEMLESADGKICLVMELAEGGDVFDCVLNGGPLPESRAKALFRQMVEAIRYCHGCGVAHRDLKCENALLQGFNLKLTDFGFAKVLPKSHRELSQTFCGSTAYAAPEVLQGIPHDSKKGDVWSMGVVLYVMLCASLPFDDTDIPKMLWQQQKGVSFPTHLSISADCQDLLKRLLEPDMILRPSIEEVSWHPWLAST

Compound | observed | method | concentration | remaining binding
CN(C)c1nccc(-c2cnc3ncccn23)n1 | binding | – | 1 µM | 90%
COc1cnc(Nc2cccc(S(N)(=O)=O)c2)nc1N1CCN(c2ccccc2)C(=O)C1 | binding | competition with immobilised ligand | 1 µM | 90%
O=C(NCC1CCOCC1)c1n[nH]cc1NC(=O)c1c(F)cccc1F | binding | competition with immobilised ligand | 1 µM | 100%
O=C(c1ccc(Nc2ncc(Cl)c(-c3ccc(Cl)s3)n2)cc1)N1CCC(N2CCCC2)CC1 | binding | competition with immobilised ligand | 1 µM | 100%
FC(F)(F)Oc1cccc(-c2cnc3ccc(-c4ccncc4)nn23)c1 | binding | competition with immobilised ligand | 5 µM | 91%
C[C@@]1(Cc2ccc(C#N)cc2)C(=O)N(c2cc(Cl)cc(Cl)c2)c2ncc(C(=O)NC3(c4nc(C5CCC5)no4)CC3)n21 | cell-free assay | competition with immobilised ligand | 1 µM | 100%
O=C(NCCCN1CCOCC1)c1ccc(Nc2ncc(Cl)c(-c3ccc(Cl)s3)n2)cc1 | binding | competition with immobilised ligand | 1 µM | 100%
COc1ccnn2ncc(-c3ccnc(N(C)C)n3)c12 | binding | – | 1 µM | 100%
O=C(c1ccc(Nc2nccc(-c3cc4ccccc4s3)n2)cc1)N1CCC(N2CCCC2)CC1 | binding | competition with immobilised ligand | 1 µM | 100%
F[C@@H]1CCN(c2nccc(-c3cnn4ncccc34)n2)C1 | binding | – | 1 µM | 100%
CCS(=O)(=O)c1cc2cc(C[C@](O)(CC(C)(C)c3ccc(F)cc3C(N)=O)C(F)(F)F)[nH]c2cn1 | cell-free assay | competition with immobilised ligand | 1 µM | 100%
COc1cnc(Nc2cccc(S(N)(=O)=O)c2)nc1N1CCN(c2ccccc2)CC1 | binding | competition with immobilised ligand | 1 µM | 97%
c1cnn2ncc(-c3ccnc(N4CCC45COC5)n3)c2c1 | binding | – | 1 µM | 98%
CC1=C(C#N)[C@@H](c2ccc3[nH]nc(C)c3c2)C(C#N)=C(c2ccc(Cl)cc2)N1 | cell-free assay | competition with immobilised ligand | 1 µM | 100%
c1cncc(-c2cccc(Nc3nccc(NC4CCCCC4)n3)c2)c1 | binding | competition with immobilised ligand | 10 µM | 86%
CN([C@@H]1CCc2c(CC(=O)O)c3cc(S(C)(=O)=O)ccc3n2C1)S(=O)(=O)c1ccc(F)cc1 | cell-free assay | competition with immobilised ligand | 1 µM | 100%
C[C@@H]1CCN(c2nccc(-c3cnn4ncccc34)n2)C1 | binding | – | 1 µM | 78%
CCCCN(CCCC)C(=O)CN1C[C@H](c2cc(OC)c3c(c2)OCO3)[C@@H](C(=O)O)[C@@H]1CC(C)(C)CCC | cell-free assay | competition with immobilised ligand | 1 µM | 100%
N[C@@H]1CCN(c2nccc(-c3cnn4ncccc34)n2)C1 | binding | – | 1 µM | 100%
Cc1c(NC(=O)c2cc(C(N)=O)nc3cc(F)ccc23)c(C(F)(F)F)nn1Cc1ccc(C(C)(C)C)cc1 | cell-free assay | competition with immobilised ligand | 1 µM | 100%
COc1ncc2cc3ccccc3nc2c1C#N | cell-free assay | competition with immobilised ligand | 5 µM | 90%
